Screening results from PubChem.
GalR3 antagonist: GalR3 antagonists in HEK293 cells, primary screen, cell-based, fluorescence readout; Galanin receptor type 3 (Homo sapiens), O60755; HEK293 GalR3-CNG cAMP membrane potential fluorescence; galR3 body fused to GalR1 C-terminus; inhibition, % at 3 µM; 360,000 tested, 0.44% active;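 active = inhibition above the screen-wide average plus 3 SD, cut at about 13% in these data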;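 also: forskolin and galanin both at EC90 stimulate the cells; cAMP rise reported by CNG channel membrane potential dye signal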
Target sequence (O60755 1-299 limits assumed): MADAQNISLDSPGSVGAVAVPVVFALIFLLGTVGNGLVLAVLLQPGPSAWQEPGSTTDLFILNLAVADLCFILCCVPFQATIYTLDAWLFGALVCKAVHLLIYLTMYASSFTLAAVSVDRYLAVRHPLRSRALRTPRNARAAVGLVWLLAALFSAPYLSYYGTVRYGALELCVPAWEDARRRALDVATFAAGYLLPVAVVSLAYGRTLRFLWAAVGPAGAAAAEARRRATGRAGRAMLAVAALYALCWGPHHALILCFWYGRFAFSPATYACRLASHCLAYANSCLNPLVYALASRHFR
TAAR1 ag: human TAAR1 agonists, primary screen, Fluo-8 calcium fluorescence, CHO RD-HGA16 cells; AID 624467, 2012; Trace amine-associated receptor 1 (Homo sapiens), Q96RJ0; activation, % at 3 µM; vehicle wells 0%, saturating PEA agonist 100%; 360,000 tested, 0.99% active;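 active = activation above the mean activation of all test compounds in the run plus 3 SD, cut at about 38% in these data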
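Assay system – CHO-derived RD-HGA16 cells with stable Gα16 and human TAAR1 · Compound dosing – one-point dosing at 3 µM (nominal) · Incubation – 17-24 h seeding, 75 min 37 °C dye, 30 min RT · Measured by – kinetic Fluo-8 calcium fluorescence · Control set – DMSO vehicle as 0%, PEA at EC100 as 100% · Repeats – single well for each compound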
TAAR1 antag: human TAAR1 antagonists, primary screen, Fluo-8 calcium fluorescence, CHO RD-HGA16 cells. antagonist. inhibition, % at 3 µM. 360,000 tested, 1.5% active;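 active = inhibition above a per-plate cutoff, the mean inhibition of test compounds on that plate plus 3 SD, cut at about 49% in these data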
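Test system – hTAAR1-expressing CHO RD-HGA16 cells, Gα16-coupled · Also added – β-PEA at EC80 concentration, post-compound challenge · Compound – 3 µM, single point · Incubation – dye loading 75 min at 37 °C, then 30 min room temperature · Measured by – Fluo-8 intracellular calcium dye fluorescence, real-time kinetic reads · Benchmarks – vehicle and agonist controls · Replicates – singlicate, one well per test compound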
OX1R antag-1: OX1R (HCRTR1) antagonists, primary screen, fluorescence, CHO/OX1R cells, Fluo-8 calcium, orexin A; Fluo-8 calcium fluorescence; inhibition, % at 5 µM; Orexin/Hypocretin receptor type 1 (Homo sapiens), O43613; 330,000 tested, 0.43% active;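 active = inhibition above its plate's threshold, mean inhibition of all tested compounds on the plate plus 3 SD, cut at about 37% in these data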
CHO parental Ca: ATP-evoked calcium signal inhibitors, parental CHO, primary screen, counter-screen for OX1R antagonist project, cell-based, fluorescence, Fluo-8 calcium dye | parental CHO-K1, ATP-induced calcium, Fluo-8 fluorescence | inhibition, % at 5.6 µM | 330,000 tested, 0.63% active | AID 463079, 2010;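 active = inhibition above that plate's mean sample inhibition plus 3 SD, cut at about 26% in these data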
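Test system: untransfected parental CHO cell line. Compound: one dose, 5.6 µM nominal. Detection: intracellular calcium via Fluo-8 no-wash fluorescent dye. Measure: % inhibition. Benchmarks: ATP-challenged DMSO wells low, unchallenged DMSO wells high.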
OX1R antag-2: antagonists of human orexin 1 receptor (OX1R). Orexin/Hypocretin receptor type 1 (Homo sapiens), O43613. OX1R-expressing cells, FRET antagonist read-out. inhibition, % at 6.6 µM. 330,000 tested, 1.8% active. AID 485270, 2010; in the data active = inhibition mostly above about 38%, no sharp cut-off; inactive = mostly below about 40%
TAAR1 ag conf: human TAAR1 agonists, retest of hits, confirmation, Fluo-8 calcium fluorescence, CHO RD-HGA16 cells; shares compounds with TAAR1 ag; 2,400 tested, 82% active; activation, % at 3 µM; scaled: DMSO 0%, maximal phenethylamine 100%; AID 651783, 2012;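 active = activation above a cutoff set at the run's mean compound activation plus 3 SD, cut at about 39% in these data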
Ga16 ag counter: nonselective calcium mobilization agonists, CHO-Ga16 cells, counter-screen for hTAAR1 agonist project, cell-based, fluorescence, CHO-Ga16 parental line; shares compounds with TAAR1 ag; Fluo-8 calcium fluorescence; normalized to maximal ATP response, DMSO zero; activation, % at 3 µM; 2,400 tested, 50% active; AID 651787, 2012;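 active = activation above the run cutoff, the mean activation over all tested wells plus 3 SD, cut at about 12% in these data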
TAAR1 desensitize: TAAR1 desensitization by agonist hits, confirmation, counter-screen for TAAR1 agonist project, cell-based, fluorescence, tachyphylaxis. 2,400 tested, 46% active. CHO RD-HGA16 hTAAR1, Fluo-8 calcium, beta-PEA response inhibition. inhibition, % at 3 µM. shares compounds with TAAR1 ag;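 active = inhibition above the run cutoff, the mean inhibition of all test compounds plus 3 SD, cut at about 49% in these data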;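 also: beta-PEA stimulus applied at its EC80; loss of beta-PEA calcium signal after compound pretreatment read as receptor desensitization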
Ga16 antag count: inhibition of ATP-evoked calcium response in CHO-Ga16 cells, counter-screen for TAAR1 agonist project, cell-based, fluorescence; shares compounds with TAAR1 ag; CHO-Ga16 ATP-induced calcium, Fluo-8 fluorescence; inhibition, % at 3 µM; 2,400 tested, 39% active; AID 651952, 2012;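 active = inhibition above the plate's mean compound inhibition plus 3 SD, computed per plate, cut at about 22% in these data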
Hits are given with their value; – = inactive; · = no result given. Sampled rows, rich in hits. Any-hit rate of the full collection: about 4.2%.

SMILES	GalR3 antagonist	TAAR1 ag	TAAR1 antag	OX1R antag-1	CHO parental Ca	OX1R antag-2	TAAR1 ag conf	Ga16 ag counter	TAAR1 desensitize	Ga16 antag count
O=c1[nH]nc(Br)c(=O)n1C(c1ccccc1)c1ccccc1	–	71	–	·	·	·	47	26	–	–
O=C(Nc1cccnc1)c1ccc(Cl)c(Cl)c1	–	47	–	–	–	–	41	42	–	–
Cc1cc(OCC(=O)NNC(=S)NC(=O)c2ccc(Br)o2)ccc1Cl	–	121	66	·	·	·	98	73	75	56
COc1cc(OC)c2c(-c3ccccc3)cc(=O)oc2c1C(CCN1CCCCC1)c1ccc2c(c1)OCO2 (stereo not drawn)	–	43	–	–	–	–	45	12	–	–
O=C(c1ccc(Cl)c([N+](=O)[O-])c1)N1CCN(S(=O)(=O)c2ccc(Cl)cc2)CC1	–	–	–	–	–	–	·	·	·	·
COc1ccc(NCc2nnc(SCc3ccc(Cl)cc3)n2-c2ccccc2)cc1	–	–	–	–	–	–	·	·	·	·
Cn1c(=O)oc2cc(S(=O)(=O)CCC(=O)NCCc3ccccc3)ccc21	–	70	–	–	–	–	–	–	–	–
O=C(Cn1ncc2c(=O)oc3ccccc3c21)NCCc1ccsc1	·	–	–	–	–	–	·	·	·	·
CCn1cc(C(=O)NCC(=O)NCCCN2CCOCC2)c(=O)c2cc3c(cc21)OCO3	–	–	–	–	–	–	·	·	·	·
Cc1cc(C)c(S(=O)(=O)N(C)CC(=O)NCc2cccnc2)c(C)c1	–	–	–	–	–	–	·	·	·	·
CN(CCOc1ccccc1)C(=O)C1CCC(=O)N(CCc2ccc(Cl)cc2)C1 (stereo not drawn)	–	–	–	·	·	·	·	·	·	·
O=C(NCc1ccccc1)[C@H]1CCCN1C(=O)[C@H]1CCCN1C(=O)c1ccc(F)c(F)c1	–	–	–	·	·	·	·	·	·	·
O=C(CN1C(=O)CC(c2ccccc2)Sc2ccccc21)NCC1CCCO1 (stereo not drawn)	–	–	–	–	–	–	·	·	·	·
CCC(C)c1ccc(NC(=S)NC2CCN(Cc3ccccc3)CC2)cc1 (stereo not drawn)	–	58	–	–	–	–	45	19	–	27
CCOC(=O)C(=O)N/N=C/c1ccc(F)cc1	–	–	–	–	–	–	·	·	·	·
O=C(NCCNC(=O)c1ccc(-c2ccc(Cl)c(Cl)c2)o1)c1cnccn1	–	63	82	–	–	–	57	40	72	51
CCOC(=O)C1=C(C)NC(=O)NC1c1c(C)nn(-c2ccccc2)c1Cl (stereo not drawn)	–	–	–	–	–	–	·	·	·	·
CCOC(=O)C(NCCc1ccccc1F)(NC(C)=O)C(F)(F)F (stereo not drawn)	–	72	51	–	–	–	101	–	88	–
